Bioassay records deposited in PubChem BioAssay by several laboratories.
Hits are enriched below; roughly 1.8% of the tested compounds scored in any of these assays.
STAT1 blocker: reduces IFN-gamma driven STAT1 reporter signal; NIH 3T3 STAT1-luciferase reporter, luminescence; inhibition, % at 5.5 µM; hit rate 0.35% among 200,000; AID 920;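 active = inhibition above a set limit, the mean inhibition across all tested compounds plus 3 SD, cut at about 34% in these data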;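 note: 0% = IFN-gamma with DMSO and 100% = IFN-gamma with 300 µM nifuroxazide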
STAT3 inh: STAT3 signaling inhibition | AID 862 | inhibition, % at 5.5 µM | hit rate 0.89% among 190,000 | U3A cells, IL-6 STAT3-luciferase reporter, luminescence; host cell line lacks STAT1;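 active = inhibition above the mean inhibition across all screened compounds plus 3 SD, cut at about 44% in these data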;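 note: 0% = DMSO only wells and 100% = 100 µM nifuroxazide control wells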
C8 TRAIL sens: sensitizes caspase-8 expressing cells to TRAIL. NB7+C8 cells + TRAIL, ATPlite viability luminescence. inhibition (viability loss, TRAIL sensitization), % at 10 µM. hit rate 1% among 360,000. AID 624354;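 active = compounds causing at least 50% loss of cell viability in the single-dose screen, relative to plate controls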
PPC-1+TRAIL kill: kills PPC-1 cancer cells in the presence of TRAIL; PPC-1 cells + TRAIL, ATPLite viability luminescence; cell killing (% activity), % at 4 µM or 5 µM; hit rate 0.41% among 220,000;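 active = cell killing above 50% in the first pass at 4 µM, then a duplicate retest at 5 µM averaging 50% or more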;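 note: plate controls were cells with TRAIL plus DMSO for no effect and medium-only wells lacking cells for full effect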
STAT3 act-1: increases IL-6 driven STAT3 reporter signal. U3A cells, IL-6 STAT3-luciferase reporter, luminescence; 100% = signal with IL-6 EC80 alone. activation (% of control), % at 5.6 µM. hit rate 0.91% among 190,000. AID 871;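 active = activation above the screen-wide mean of compound activation plus 3 SD, cut at about 130% in these data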;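 note: 0% = background luminescence of wells with medium and substrate only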
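Material: STAT3-luciferase reporter U3A cells; Probe or stimulus: IL-6 (33 ng/mL); Incubation: compound pre-incubation 1 h before IL-6, then 6 h stimulation at 37 °C; Technique: luminescence from STAT3-driven luciferase reporter; Evaluation: % activation versus median of IL-6-stimulated wells; Controls: IL-6-only high control.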
STAT3 act-2: confirmation of STAT3 signaling activators; shares compounds with STAT3 act-1; U3A STAT3-luciferase reporter, IL-6 potentiation, luminescence; U3A cells lack STAT1; 100 means same as IL-6 alone; hit rate 64% among 1,200; AID 1267; potentiation (% of control), % at 5.7 µM;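 active = percent activation of the STAT3 luciferase reporter above a set limit taken from the earlier primary screen, cut at about 130% in these data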;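 note: 0% = background signal of medium plus substrate and 100% = median of IL-6 with DMSO wells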
NFkB act 2: activates NF-kappaB, counter-screen to STAT3 activators; shares compounds with STAT3 act-1; activation (% of control), % at 5.7 µM; hit rate 11% among 1,200; AID 1309; human cells, NF-kappaB reporter activation; in the data active = activation above about 120%;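 note: reporter induced by TNF-alpha stimulation; 100% = median of stimulated DMSO wells and 0% = no signal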
STAT1 act: STAT1 activation in STAT3 activator counter-screen. hit rate 13% among 1,200. activation (% of control), % at 5.7 µM. AID 1318. NIH 3T3 STAT1-luciferase reporter, IFN-gamma, luminescence. shares compounds with STAT3 act-1;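 active = activation above the solvent-only control well mean plus 3 SD, set per screening run, cut at about 120% in these data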;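 note: 100% = IFN-gamma with DMSO median signal so 100% means no change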
* hit, by the source's call.

How did N#Cc1c(C(F)(F)F)cc(C2CC2)nc1N1CCCC1 do in these assays?
STAT1 blocker: 11; STAT3 inh: -59; C8 TRAIL sens: -4; PPC-1+TRAIL kill: 22; STAT3 act-1: 148*; STAT3 act-2: 122; NFkB act 2: 101; STAT1 act: 98

How did COc1cc2cc(/C=C/C(=O)c3ccco3)c(Cl)nc2cc1OC do in these assays?
STAT1 blocker: 2; STAT3 inh: -46; C8 TRAIL sens: -3; PPC-1+TRAIL kill: 15; STAT3 act-1: 139*; STAT3 act-2: 111; NFkB act 2: 109; STAT1 act: 95

What do the screens show for `Cc1cc(NC(=O)c2ccc3nccnc3c2)ccc1Br`?
C8 TRAIL sens: 24

What do the screens show for `Cc1ccc(CCNC(=O)c2cc(S(=O)(=O)N3CCCC3)cn2C)cc1`?
C8 TRAIL sens: -10

What do the screens show for `COc1ccc(OC)c(CNC(=O)C2CCC(=O)N(CCCN3CCCC3=O)C2)c1` (stereo not given)?
C8 TRAIL sens: -5

How did O=C(COC(=O)c1cccc(F)c1)Nc1cccc(S(=O)(=O)N2CCCCC2)c1 do in these assays?
C8 TRAIL sens: -1

What do the screens show for `O=C(Nc1nc2ccc(Br)cc2s1)c1ccco1`?
C8 TRAIL sens: 35

What do the screens show for `N/C(=N\OC(=O)c1cccc(Br)c1)c1ccccc1`?
STAT1 blocker: -30; STAT3 inh: -72; C8 TRAIL sens: 89*; PPC-1+TRAIL kill: 7; STAT3 act-1: 158*; STAT3 act-2: 152*; NFkB act 2: 131*; STAT1 act: 151*

What do the screens show for `CN(O)/C=C1\C(=O)Nc2ccccc21`?
STAT1 blocker: -3; STAT3 inh: -50; C8 TRAIL sens: -1; PPC-1+TRAIL kill: 10; STAT3 act-1: 142*; STAT3 act-2: 115; NFkB act 2: 98; STAT1 act: 103

How did Nc1cccc(C2=Nc3cccc4cccc(c34)N2)c1 do in these assays?
STAT1 blocker: 1; STAT3 inh: -63; C8 TRAIL sens: 6; PPC-1+TRAIL kill: 12; STAT3 act-1: 147*; STAT3 act-2: 157*; NFkB act 2: 103; STAT1 act: 105

How did Cc1ccc(NC(=O)CN(C)CC(=O)N(C)Cc2ccccc2)cc1 do in these assays?
C8 TRAIL sens: 7

Results for CC(=O)Nc1ccc(NC2=CC(=O)c3ccccc3C2=O)cc1 ?
C8 TRAIL sens: 24

What do the screens show for `CC(C)CN(C(=O)COC(=O)c1cc2ccccc2cc1O)c1c(N)n(Cc2ccccc2)c(=O)[nH]c1=O`?
C8 TRAIL sens: 20

How did Nc1ccc(Sc2cc(Cl)nc(N)n2)cc1 do in these assays?
STAT1 blocker: -9; STAT3 inh: -14; PPC-1+TRAIL kill: -1; STAT3 act-1: 117

Results for CCn1cc([N+](=O)[O-])c(C(=O)N2N=C(c3ccc4ccccc4c3)CC2c2ccccc2O)n1 (stereo not given) ?
STAT1 blocker: -8; STAT3 inh: -58; C8 TRAIL sens: 12; PPC-1+TRAIL kill: 11; STAT3 act-1: 151*; STAT3 act-2: 138*; NFkB act 2: 102; STAT1 act: 102

What do the screens show for `COc1ccc(Cl)cc1NC(=O)C(C)Sc1nncn1C` (stereo not given)?
STAT1 blocker: -2; STAT3 inh: 5; C8 TRAIL sens: -11; PPC-1+TRAIL kill: 5; STAT3 act-1: 99

How did Cc1cc(-c2nn3c(-c4ccccc4)nnc3s2)c2ccccc2n1 do in these assays?
STAT1 blocker: 31; STAT3 inh: -66; C8 TRAIL sens: -3; PPC-1+TRAIL kill: -2; STAT3 act-1: 156*; STAT3 act-2: 139*; NFkB act 2: 99; STAT1 act: 81

How did Cn1c(=O)c(-c2cc(Br)ccc2N)nc2ccccc21 do in these assays?
STAT1 blocker: 14; STAT3 inh: -64; C8 TRAIL sens: 8; PPC-1+TRAIL kill: -2; STAT3 act-1: 164*; STAT3 act-2: 155*; NFkB act 2: 115; STAT1 act: 93

How did O=C(Cn1c(=O)n(CCC(=O)N2CCCCC2)c(=O)c2sccc21)NCc1ccccc1 do in these assays?
C8 TRAIL sens: 0

How did CN1c2ccccc2C(C)(C)C12C=Nc1c(ccc3ccccc13)O2 (stereo not given) do in these assays?
STAT1 blocker: 13; STAT3 inh: -78; C8 TRAIL sens: 1; PPC-1+TRAIL kill: -16; STAT3 act-1: 166*; STAT3 act-2: 150*; NFkB act 2: 115; STAT1 act: 108

How did CCOC(=O)c1ccccc1Nc1cn(C(C)=O)c2ccccc12 do in these assays?
STAT1 blocker: 11; STAT3 inh: -49; C8 TRAIL sens: 11; PPC-1+TRAIL kill: -16; STAT3 act-1: 149*; STAT3 act-2: 156*; NFkB act 2: 97; STAT1 act: 114

Results for COc1ccc(N(C(C)=O)c2nc(C)cc(C)c2C#N)c(OC)c1 ?
STAT1 blocker: 0; STAT3 inh: -60; C8 TRAIL sens: -1; PPC-1+TRAIL kill: 12; STAT3 act-1: 154*; STAT3 act-2: 157*; NFkB act 2: 103; STAT1 act: 100

What do the screens show for `N#CCc1ccc(OCCCN2CCC(C(O)(c3ccccc3)c3ccccc3)CC2)cc1`?
C8 TRAIL sens: -8

Results for CC(NC(=S)NC(=O)c1ccccc1)c1ccccc1 (stereo not given) ?
C8 TRAIL sens: 6

What do the screens show for `CCOC(=O)c1ccccc1NC(=O)Cn1c(-c2nonc2N)nc2ccccc21`?
STAT1 blocker: 2; STAT3 inh: -36; C8 TRAIL sens: 0; PPC-1+TRAIL kill: 20; STAT3 act-1: 136*; STAT3 act-2: 105; NFkB act 2: 129*; STAT1 act: 111

What do the screens show for `Cc1cccc(NC(=O)c2ccc(Cl)nc2)n1`?
C8 TRAIL sens: 12

Results for CC(C)CN1C(=O)c2ccc(C(=O)Nc3ccccn3)cc2C1=O ?
STAT1 blocker: -10; STAT3 inh: 5; C8 TRAIL sens: -5; PPC-1+TRAIL kill: -2; STAT3 act-1: 100
